Our source for the inhibition of growth and EC50 values is ChEMBL document CHEMBL3046529, “Chiral gamma-aryl-1H-1,2,4-triazole derivatives as highly potential antifungal agents: Design, synthesis, structure, and in vitro fungicidal activities” (J Agric Food Chem, 2008).

Assay [1] deals with Fusarium oxysporum. Kind of assay: In vitro fungicidal activity against Fusarium oxysporum assessed as mycelial growth inhibition at 50 mg/l at 26 degC after 48 hr by agar diffusion assay. It is filed as functional. As to conditions: read-out: GI.
Assay [2] has as its system Fusarium graminearum. In words: In vitro fungicidal activity against Fusarium graminearum assessed as mycelial growth inhibition at 100 mg/l at 26 degC after 48 hr by agar diffusion assay. As to conditions: read-out: GI. Format: functional. The method in brief:
(§1)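 Compound is dissolved in DMF and added aseptically to autoclaved agar that has cooled to about 45-50 °C, giving 100 mg/L in the medium. Solvent never exceeds […]. Plain medium is the blank. A 5 mm mycelial plug, cut from the margin of an actively growing colony, goes in the plate centre. Three replicate plates are sealed and kept at 26 °C in darkness. Colony diameter is read at 48 h. Inhibition % = (control − treated diameter)/control diameter.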
Background: In agar diffusion tests the substance spreads into inoculated agar from a disc or well.

Assay [3] has as its system Fusarium oxysporum. Kind of assay: In vitro fungicidal activity against Fusarium oxysporum assessed as mycelial growth inhibition at 100 mg/l at 26 degC after 48 hr by agar diffusion assay. It is filed as functional. The note with it: read-out: GI. The method in brief: as §1
For assay [4], the system named is Rhizoctonia solani. Kind of assay: In vitro fungicidal activity against Rhizoctonia solani assessed as mycelial growth inhibition at 50 mg/l at 26 degC after 48 hr by agar diffusion assay. The note with it: read-out: GI. It is filed as functional.
Assay [5] deals with Fusarium oxysporum. In words: In vitro fungicidal activity against Fusarium oxysporum assessed as mycelial growth inhibition at 26 degC after 48 hr by agar diffusion assay. It is filed as functional, organism-based.
For assay [6], the system named is Colletotrichum gossypii. In words: In vitro fungicidal activity against Colletotrichum gossypii assessed as mycelial growth inhibition at 50 mg/l at 26 degC after 48 hr by agar diffusion assay. Format: functional. The note with it: read-out: GI.
In assay [7] the test system is Rhizoctonia solani. Kind of assay: In vitro fungicidal activity against Rhizoctonia solani assessed as mycelial growth inhibition at 100 mg/l at 26 degC after 48 hr by agar diffusion assay. Format: functional. As to conditions: read-out: GI. The method in brief:
as §1

Assay [8] concerns Botrytis cinerea. In words: In vitro fungicidal activity against Botryotinia fuckeliana assessed as mycelial growth inhibition at 100 mg/l at 26 degC after 48 hr by agar diffusion assay. Format: functional. As to conditions: read-out: GI. The method in brief:
as §1

Assay [9] has as its system Dothiorella gregaria. In words: In vitro fungicidal activity against Dothiorella gregaria assessed as mycelial growth inhibition at 26 degC after 48 hr by agar diffusion assay. Format: functional, organism-based.
Assay [10] has as its system Dothiorella gregaria. In words: In vitro fungicidal activity against Dothiorella gregaria assessed as mycelial growth inhibition at 50 mg/l at 26 degC after 48 hr by agar diffusion assay. Format: functional. The note with it: read-out: GI.
Assay [11] concerns Dothiorella gregaria. In words: In vitro fungicidal activity against Dothiorella gregaria assessed as mycelial growth inhibition at 100 mg/l at 26 degC after 48 hr by agar diffusion assay. It is filed as functional. As to conditions: read-out: GI. The method in brief:
as §1

The test system of assay [12] is Fusarium graminearum. In words: In vitro fungicidal activity against Fusarium graminearum assessed as mycelial growth inhibition at 50 mg/l at 26 degC after 48 hr by agar diffusion assay. It is filed as functional. As to conditions: read-out: GI.
In assay [13] the test system is Colletotrichum gossypii. Kind of assay: In vitro fungicidal activity against Colletotrichum gossypii assessed as mycelial growth inhibition at 26 degC after 48 hr by agar diffusion assay. Format: functional, organism-based.
Assay [14] concerns Rhizoctonia solani. Kind of assay: In vitro fungicidal activity against Rhizoctonia solani assessed as mycelial growth inhibition at 26 degC after 48 hr by agar diffusion assay. It is filed as functional, organism-based.
In assay [15] the test system is Botrytis cinerea. Kind of assay: In vitro fungicidal activity against Botryotinia fuckeliana assessed as mycelial growth inhibition at 50 mg/l at 26 degC after 48 hr by agar diffusion assay. It is filed as functional. As to conditions: read-out: GI.
Assay [16] has as its system Fusarium graminearum. In words: In vitro fungicidal activity against Fusarium graminearum assessed as mycelial growth inhibition at 26 degC after 48 hr by agar diffusion assay. It is filed as functional, organism-based.
Assay [17] concerns Botrytis cinerea. Kind of assay: In vitro fungicidal activity against Botryotinia fuckeliana assessed as mycelial growth inhibition at 26 degC after 48 hr by agar diffusion assay. Format: functional, organism-based.
The subject of assay [18] is Colletotrichum gossypii. Kind of assay: In vitro fungicidal activity against Colletotrichum gossypii assessed as mycelial growth inhibition at 100 mg/l at 26 degC after 48 hr by agar diffusion assay. As to conditions: read-out: GI. It is filed as functional. The method in brief: as §1

Broadly, the EC50 is the concentration needed to bring the measured effect to its halfway point. As for `CC(C)(C)C(=O)C(Oc1ccc(Cl)cc1)n1cncn1` (stereo not drawn) [TRIADIMEFON], the inhibition of growth at 50 µg/mL turned out to be 91% in the assay with Fusarium oxysporum [1]; 91% in the assay with Rhizoctonia solani [4]; 97% in the assay on Colletotrichum gossypii [6]; 14% with Dothiorella gregaria [10]; 59% in the assay on Fusarium graminearum [12]; 78% in the assay with Botrytis cinerea [15]. The inhibition of growth at 100 µg/mL is 76% in the assay on Fusarium graminearum [2]; 97% in the assay on Fusarium oxysporum [3]; 100% in the assay with Rhizoctonia solani [7]; 96% in the assay with Botrytis cinerea [8]; 71% in the assay with Dothiorella gregaria [11]; 100% in the assay with Colletotrichum gossypii [18]. Moreover, the EC50 in the assay on Fusarium oxysporum [5] amounted to 40 µM; in the assay on Dothiorella gregaria [9], 317 µM; in the assay on Colletotrichum gossypii [13], 19 µM; in the assay with Rhizoctonia solani [14], 14 µM; in the assay with Fusarium graminearum [16] it was 163 µM; in the assay with Botrytis cinerea [17], 41 µM.
